The text below walks through data of ChEMBL document CHEMBL3779798, “Novel seleno- and thio-urea derivatives with potent in vitro activities against several cancer cell lines” (Eur J Med Chem, 2016).

Holding throughout (type): functional, cell-based
In assay [1] the test system is A549. The experiment in a line: Anticancer activity against human A549 cells assessed as inhibition of cell growth after 48 hrs by MTT assay. As to conditions: A549, 48 h. The essentials: (§1)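 MTT assay at 3,000 cells/well. Cells treated with DMSO or seven concentrations from 0.5 to 50 µM for 24, 48 or 72 h. MTT added 3 h before the end point; formazan dissolved in DMSO and read at 570 and 630 nm. IC50 is the concentration giving 50% growth inhibition. Media: PANC-1, BxPC3 and 1205Lu in DMEM; DU145 and A549 in RPMI 1640; HT29, HCT116 and RKO in McCoy's 5A, all with 10% FBS and pen/strep, at 37 °C and 5% CO2.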

A short description of assay [2]: Anticancer activity against human PANC1 cells assessed as inhibition of cell growth after 24 hrs by MTT assay. As to conditions: PANC-1, 24 h. The procedure, abridged: as §1
A short description of assay [3]: Anticancer activity against human DU145 cells assessed as inhibition of cell growth after 72 hrs by MTT assay. Conditions: DU-145, 72 h. The procedure, abridged: as §1
Assay [4] in a line: Anticancer activity against human DU145 cells assessed as inhibition of cell growth after 24 hrs by MTT assay. Conditions: DU-145, 24 h. The essentials: as §1
The nature of assay [5]: Anticancer activity against human PANC1 cells assessed as inhibition of cell growth after 48 hrs by MTT assay. As to conditions: PANC-1, 48 h. The essentials:
as §1

The nature of assay [6]: Anticancer activity against human HCT116 cells assessed as inhibition of cell growth after 48 hrs by MTT assay. As to conditions: HCT-116, 48 h. The essentials: as §1
Assay [7] in a line: Anticancer activity against human HCT116 cells assessed as inhibition of cell growth after 24 hrs by MTT assay. As to conditions: HCT-116, 24 h. The procedure, abridged:
as §1

Assay [8] is described as follows: Anticancer activity against human 1205 Lu cells assessed as inhibition of cell growth after 24 hrs by MTT assay. The essentials:
as §1

A short description of assay [9]: Anticancer activity against human BxPC3 cells assessed as inhibition of cell growth after 72 hrs by MTT assay. Conditions: BXPC-3, 72 h. The procedure, abridged: as §1
Assay [10] concerns A549. The experiment in a line: Anticancer activity against human A549 cells assessed as inhibition of cell growth after 24 hrs by MTT assay. As to conditions: A549, 24 h. The essentials:
as §1

Assay [11] can be described thus: Anticancer activity against human BxPC3 cells assessed as inhibition of cell growth after 48 hrs by MTT assay. Conditions: BXPC-3, 48 h. The essentials: as §1
Assay [12] is described as follows: Anticancer activity against human PANC1 cells assessed as inhibition of cell growth after 72 hrs by MTT assay. Conditions: PANC-1, 72 h. The essentials:
as §1

Assay [13] in a line: Anticancer activity against human HCT116 cells assessed as inhibition of cell growth after 72 hrs by MTT assay. As to conditions: HCT-116, 72 h. The procedure, abridged: as §1
The nature of assay [14]: Anticancer activity against human 1205 Lu cells assessed as inhibition of cell growth after 48 hrs by MTT assay. The essentials:
as §1

Assay [15] in a line: Anticancer activity against human 1205 Lu cells assessed as inhibition of cell growth after 72 hrs by MTT assay. The essentials: as §1
A short description of assay [16]: Anticancer activity against human BxPC3 cells assessed as inhibition of cell growth after 24 hrs by MTT assay. Conditions: BXPC-3, 24 h. The procedure, abridged:
as §1

Assay [17] is described as follows: Anticancer activity against human DU145 cells assessed as inhibition of cell growth after 48 hrs by MTT assay. Conditions: DU-145, 48 h. The essentials:
as §1

Assay [18] concerns A549. The experiment in a line: Anticancer activity against human A549 cells assessed as inhibition of cell growth after 72 hrs by MTT assay. As to conditions: A549, 72 h. The procedure, abridged: as §1

As for `Cc1noc(C)c1CSC(=N)N`, the IC50 in assay [1], in assay [2], in assay [3], in assay [4], in [5] and in assay [6] was over 50 µM throughout. Moreover, the IC50 in assay [7] was over 50 µM; in assay [8], over 50 µM; in [9], 47.2 µM; in assay [10] it was over 50 µM; in assay [11], over 50 µM; in assay [12] it was over 50 µM. Besides, the IC50 in [13], in [14], in assay [15], in [16], in [17] and in [18] was over 50 µM throughout.
Take `N=C(N)SCc1ccc(-n2cccc2)cc1`: the IC50 in assay [1] is over 50 µM; in assay [2], over 50 µM; in assay [3], 31.7 µM; in assay [4], over 50 µM; in [5], over 50 µM; in assay [6] it was over 50 µM. Moreover, the IC50 in [7] was over 50 µM; in assay [8], over 50 µM; in [9], 24.6 µM; in [10], over 50 µM; in [11], over 50 µM; in assay [12], 40.6 µM. The IC50 in assay [13] is 31.5 µM; in assay [14] it was over 50 µM; in assay [15] it was over 50 µM; in assay [16], over 50 µM; in assay [17], over 50 µM; in [18] it was over 50 µM.
With `N=C(N)[Se]Cc1ccc(-n2cccc2)cc1`, the IC50 in assay [1] is 16.3 µM; in assay [2], over 50 µM; in [3] it was over 50 µM; in assay [4], over 50 µM; in assay [5], over 50 µM; in assay [6], over 50 µM. Further, the IC50 was over 50 µM in assay [7]; over 50 µM in assay [8]; 8.3 µM in assay [9]; 25.3 µM in [10]; 14.7 µM in assay [11]; over 50 µM in assay [12]. For the same compound, the IC50 in assay [13] was over 50 µM; in [14], over 50 µM; in assay [15], over 50 µM; in assay [16] it was over 50 µM; in assay [17], over 50 µM; in assay [18], 12.8 µM.
For the compound `N=C(N)[Se]Cc1ccc2ccccc2n1`, the IC50 in assay [1] stood at 15.1 µM; in assay [2], 18 µM; in [3], 7.3 µM; in assay [4] it was 19.6 µM; in assay [5] it was 15.9 µM; in assay [6] it was 19.6 µM. Moreover, the IC50 in [7] is 29.7 µM; in [8] it was 14.4 µM; in assay [9], 7.8 µM; in assay [10], 39.6 µM; in assay [11] it was 17 µM; in assay [12], 9.6 µM. In addition, the IC50 in [13] was determined as 10.6 µM; in assay [14] it was 9.9 µM; in assay [15], 7.1 µM; in assay [16] it was 36.6 µM; in assay [17], 11.6 µM; in [18] it was 8.1 µM.
In the case of `Cc1noc(C)c1C[Se]C(=N)N`, the IC50 in [1] was 2.8 µM; in assay [2], over 50 µM; in assay [3], 7.4 µM; in [4], over 50 µM; in assay [5] it was 37.4 µM; in assay [6], 45 µM. Moreover, the IC50 in [7] is over 50 µM; in assay [8], over 50 µM; in [9], 2.4 µM; in [10] it was over 50 µM; in [11], 6.8 µM; in assay [12], 13.6 µM. Also, the IC50 was 4.6 µM in [13]; over 50 µM in assay [14]; 3.4 µM in [15]; over 50 µM in assay [16]; 22 µM in assay [17]; 1.2 µM in [18].
For `N=C(N)SCc1c2ccccc2nc2ccccc12`, the IC50 in [1], in [2], in assay [3], in assay [4], in assay [5] and in assay [6] was over 50 µM in each case. The IC50 in assay [7] is over 50 µM; in [8] it was over 50 µM; in [9], 46.3 µM; in [10], over 50 µM; in [11], over 50 µM; in assay [12], over 50 µM. Further, the IC50 was 45.1 µM in [13]; over 50 µM in [14]; over 50 µM in assay [15]; over 50 µM in assay [16]; over 50 µM in assay [17]; over 50 µM in [18].
As for `COc1cc2oc(=O)cc(C[Se]C(=N)N)c2cc1OC`, the half-maximal inhibitory concentration (IC50) is 5.2 µM in [1]; 20.6 µM in assay [2]; 6.8 µM in assay [3]; 11.4 µM in [4]; 19.4 µM in [5]; 8.9 µM in [6]. The IC50 in [7] is 26.7 µM; in [8], 21 µM; in assay [9], 6.6 µM; in assay [10] it was 15.7 µM; in assay [11] it was over 50 µM; in [12], 10 µM. Moreover, the IC50 in [13] is 6.6 µM; in [14], 4.4 µM; in [15] it was 1.9 µM; in assay [16] it was over 50 µM; in [17], 8.4 µM; in assay [18] it was 4.5 µM.
For the compound `COc1cc2oc(=O)cc(CSC(=N)N)c2cc1OC`, the IC50 in assay [1], in assay [2], in [3], in [4], in assay [5] and in assay [6] was over 50 µM each time. The IC50 in [7], in assay [8], in assay [9], in assay [10], in assay [11] and in assay [12] was over 50 µM throughout. Besides, the IC50 in assay [13] was over 50 µM; in [14] it was over 50 µM; in assay [15], 37.4 µM; in [16], over 50 µM; in assay [17] it was over 50 µM; in assay [18], over 50 µM.
Regarding `N=C(N)SCN1C(=O)c2ccccc2C1=O`, the IC50 in assay [1], in assay [2], in assay [3], in assay [4], in assay [5] and in [6] was over 50 µM throughout. Moreover, the IC50 in assay [7], in assay [8], in assay [9], in assay [10], in assay [11] and in assay [12] was over 50 µM throughout. The IC50 in [13], in assay [14], in assay [15], in assay [16], in assay [17] and in assay [18] was over 50 µM throughout.
Turning to `N=C(N)[Se]Cc1ccc([N+](=O)[O-])o1`, the IC50 in assay [1] was 10.2 µM; in assay [2], over 50 µM; in assay [3], 15.6 µM; in assay [4], over 50 µM; in [5] it was 15.6 µM; in assay [6], 3.7 µM. For the same compound, the IC50 turned out to be 14.6 µM in [7]; 19.1 µM in assay [8]; 15.6 µM in assay [9]; 22.9 µM in assay [10]; 39.4 µM in assay [11]; 13.6 µM in [12]. The 50% inhibitory concentration (IC50) in assay [13] was 3.8 µM; in [14], 15.7 µM; in [15], 13 µM; in [16] it was 42.9 µM; in [17] it was over 50 µM; in [18] it was 9 µM.
`N=C(N)SCc1cc2c(cc1Br)OCO2`: the IC50 in assay [1] is over 50 µM; in assay [2], over 50 µM; in assay [3] it was over 50 µM; in [4], over 50 µM; in assay [5] it was 40.5 µM; in assay [6], 34.8 µM. For the same compound, the IC50 is over 50 µM in assay [7]; over 50 µM in [8]; 44.3 µM in assay [9]; over 50 µM in assay [10]; over 50 µM in assay [11]; 34.3 µM in assay [12]. Also, the IC50 in assay [13] is 22.1 µM; in assay [14] it was over 50 µM; in [15] it was over 50 µM; in assay [16], over 50 µM; in [17] it was over 50 µM; in assay [18] it was over 50 µM.
